According to ChEMBL document CHEMBL5046217, “Discovery of New Imidazo[2,1-b]thiazole Derivatives as Potent Pan-RAF Inhibitors with Promising In Vitro and In Vivo Anti-melanoma Activity” (J Med Chem, 2021):

Experiments:
[1] = target: Serine/threonine-protein kinase B-raf (Homo sapiens, UniProt P15056, V600E); assay: Inhibition of human BRAF V600E mutant using myelin basic protein as substrate in presence of [gamma-33P]ATP incubated for 40 mins by scintillation counting method
Summary of the method: (§1)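 Radiometric kinase assay run at Reaction Biology. Kinase (5−10 mU) in 25 mM Tris pH 7.5, 0.02 mM EGTA, 10 mM magnesium acetate with 0.66 mg/mL myelin basic protein and [γ-33P]ATP at 1 μM ATP. Reaction started with Mg-ATP and run 40 min at room temperature, then stopped with 3% phosphoric acid. Spotted on P30 filtermat, washed, scintillation counted.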

[2] = target: RAF proto-oncogene serine/threonine-protein kinase (Homo sapiens, UniProt P04049); assay: Inhibition of human wild type CRAF using myelin basic protein as substrate in presence of [gamma-33P]ATP incubated for 40 mins by scintillation counting method
RAF proto-oncogene serine/threonine-protein kinase, sequence (P04049 whole entry): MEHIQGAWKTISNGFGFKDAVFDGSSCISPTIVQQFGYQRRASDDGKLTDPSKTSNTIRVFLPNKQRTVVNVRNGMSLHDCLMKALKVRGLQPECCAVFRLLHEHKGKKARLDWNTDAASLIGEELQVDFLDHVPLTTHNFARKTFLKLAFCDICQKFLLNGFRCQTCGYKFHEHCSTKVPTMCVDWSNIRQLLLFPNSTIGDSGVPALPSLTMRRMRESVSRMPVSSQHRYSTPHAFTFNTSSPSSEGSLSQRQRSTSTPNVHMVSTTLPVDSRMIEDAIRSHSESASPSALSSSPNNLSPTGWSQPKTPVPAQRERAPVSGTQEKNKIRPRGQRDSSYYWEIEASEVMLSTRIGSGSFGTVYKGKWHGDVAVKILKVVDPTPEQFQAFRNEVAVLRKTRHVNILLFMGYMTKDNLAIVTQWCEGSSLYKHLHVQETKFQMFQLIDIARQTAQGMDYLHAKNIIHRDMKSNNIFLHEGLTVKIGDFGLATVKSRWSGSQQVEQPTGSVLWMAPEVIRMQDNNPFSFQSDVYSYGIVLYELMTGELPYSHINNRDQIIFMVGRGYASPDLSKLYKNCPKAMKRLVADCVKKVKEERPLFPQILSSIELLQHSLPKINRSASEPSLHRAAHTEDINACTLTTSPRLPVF

[3] = target: Serine/threonine-protein kinase B-raf (Homo sapiens, UniProt P15056); assay: Inhibition of human wild type BRAF using myelin basic protein as substrate in presence of [gamma-33P]ATP incubated for 40 mins by scintillation counting method; summary of the method: as §1
Serine/threonine-protein kinase B-raf (Homo sapiens, UniProt P15056), sequence (P15056 whole entry): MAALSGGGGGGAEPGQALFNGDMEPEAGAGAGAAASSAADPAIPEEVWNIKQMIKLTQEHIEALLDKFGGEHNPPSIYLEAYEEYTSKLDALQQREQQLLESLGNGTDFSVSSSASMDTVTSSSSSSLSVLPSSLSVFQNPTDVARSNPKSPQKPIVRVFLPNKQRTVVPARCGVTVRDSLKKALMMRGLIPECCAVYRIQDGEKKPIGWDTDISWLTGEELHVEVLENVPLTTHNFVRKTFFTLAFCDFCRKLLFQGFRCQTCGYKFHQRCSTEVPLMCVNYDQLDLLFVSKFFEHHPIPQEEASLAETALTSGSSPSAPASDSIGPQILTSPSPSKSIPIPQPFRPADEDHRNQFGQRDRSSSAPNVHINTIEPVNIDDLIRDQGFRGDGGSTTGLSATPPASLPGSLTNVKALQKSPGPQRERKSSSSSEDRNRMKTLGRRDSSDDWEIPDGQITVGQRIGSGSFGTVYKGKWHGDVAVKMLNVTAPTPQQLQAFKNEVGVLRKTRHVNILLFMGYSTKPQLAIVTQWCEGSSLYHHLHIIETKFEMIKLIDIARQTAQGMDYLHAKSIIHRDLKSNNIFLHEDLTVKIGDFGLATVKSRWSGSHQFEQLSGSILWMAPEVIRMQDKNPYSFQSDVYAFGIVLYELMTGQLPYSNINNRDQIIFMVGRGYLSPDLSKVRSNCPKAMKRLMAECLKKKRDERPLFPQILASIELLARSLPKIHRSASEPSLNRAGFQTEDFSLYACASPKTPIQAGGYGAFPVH

[4] = system: Panel melanoma (Carcinoma cell lines); assay: cells; conditions: Homo sapiens, 48 h, read-out: INH
[5] = Cytotoxicity against human L132 cells assessed as cell growth inhibition incubated for 48 hrs by MTT assay; type: toxicity, cell-based
[6] = Cytotoxicity against human BJ cells assessed as cell growth inhibition incubated for 48 hrs by MTT assay; type: toxicity, cell-based
Summary of the method: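 BJ1 normal skin fibroblasts were seeded at 10 × 10³ cells/well with compound in triplicate wells and grown in DMEM-F12 at 37 °C, 5% CO₂, across an eight-point dilution series. Growth inhibition was calculated as (1 − T/C) × 100, and IC50 was taken from the dose–response curve.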

Serine/threonine-protein kinase B-raf (Homo sapiens, UniProt P15056, V600E), sequence (P15056 2-766 V600E limits assumed): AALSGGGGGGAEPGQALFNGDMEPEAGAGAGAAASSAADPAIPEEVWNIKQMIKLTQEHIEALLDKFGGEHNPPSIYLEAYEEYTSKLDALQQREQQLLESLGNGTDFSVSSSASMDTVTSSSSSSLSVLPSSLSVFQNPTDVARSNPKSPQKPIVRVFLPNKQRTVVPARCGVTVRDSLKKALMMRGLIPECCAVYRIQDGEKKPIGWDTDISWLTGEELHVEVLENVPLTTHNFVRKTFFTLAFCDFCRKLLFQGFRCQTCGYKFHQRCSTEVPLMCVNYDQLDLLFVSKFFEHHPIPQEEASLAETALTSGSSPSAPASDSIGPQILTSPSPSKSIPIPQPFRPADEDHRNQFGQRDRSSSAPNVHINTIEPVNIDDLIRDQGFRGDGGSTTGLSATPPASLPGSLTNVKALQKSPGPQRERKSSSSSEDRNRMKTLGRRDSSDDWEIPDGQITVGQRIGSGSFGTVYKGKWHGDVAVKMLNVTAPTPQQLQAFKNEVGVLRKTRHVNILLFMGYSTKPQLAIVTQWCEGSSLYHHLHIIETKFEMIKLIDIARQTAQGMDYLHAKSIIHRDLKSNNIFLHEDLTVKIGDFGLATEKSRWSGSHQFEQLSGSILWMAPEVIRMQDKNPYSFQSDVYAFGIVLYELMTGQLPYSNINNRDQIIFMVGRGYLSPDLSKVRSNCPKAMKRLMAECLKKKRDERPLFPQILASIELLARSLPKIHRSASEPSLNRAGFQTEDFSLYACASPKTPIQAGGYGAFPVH

`COc1cccc(-c2nc3sccn3c2-c2ccnc(NCCCNS(=O)(=O)c3ccc4ccccc4c3)n2)c1` showed an IC50 [1] of 165 nM, an IC50 [2] of 172 nM and an IC50 [3] of 842 nM.
`Cc1ccc(S(=O)(=O)NCCNc2nccc(-c3c(-c4ccccc4)nc4sccn34)n2)cc1` showed an IC50 [1] of 89.3 nM, an IC50 [2] of 251 nM and an IC50 [3] of 623 nM.
`O=S(=O)(NCCNc1nccc(-c2c(-c3ccccc3)nc3sccn23)n1)c1ccc(O)cc1` showed an IC50 [1] of 65 nM, an IC50 [2] of 75 nM and an IC50 [3] of 97 nM.
Compound `CC(C)(C)OC(=O)N1CCCN(CCNc2nccc(-c3c(-c4cccc(O)c4)nc4sccn34)n2)S1(=O)=O` has an IC50 [1] of 9.57 nM, an IC50 [2] of 9.98 nM and an IC50 [3] of 11.2 nM.
With `O=S(=O)(NCCCNc1nccc(-c2c(-c3ccccc3)nc3sccn23)n1)c1ccc(F)cc1` the IC50 [1] was 57.7 nM, the IC50 [2] was 87.8 nM and the IC50 [3] was 276 nM. The inhibition at 10 µM [4] was 59.7%.
For `COc1cccc(-c2nc3sccn3c2-c2ccnc(NCCN3CCN(C)S3(=O)=O)n2)c1`, the IC50 [1] was 1.51 nM, the IC50 [2] was 2.52 nM and the IC50 [3] was 6.12 nM.
`COc1ccc(-c2nc3sccn3c2-c2ccnc(NCCNS(=O)(=O)c3ccc(OC)cc3)n2)cc1` showed an IC50 [1] of 26300 nM, an IC50 [2] of 24300 nM and an IC50 [3] of 9890 nM.
With `COc1cccc(-c2nc3sccn3c2-c2ccnc(NCCCNS(=O)(=O)c3ccc(C)cc3)n2)c1` the IC50 [1] was 168 nM, the IC50 [2] was 209 nM and the IC50 [3] was 894 nM.
In the case of `COc1ccc(-c2nc3sccn3c2-c2ccnc(NCCNS(=O)(=O)c3ccc(C)cc3)n2)cc1`, the IC50 at 48 h [5] is reported as 466000 nM, the IC50 at 48 h [6] is reported as 126000 nM and the IC50 [1] is reported as 26600 nM. The IC50 [2] was 21300 nM and the IC50 [3] was 19300 nM.
